In experiment [1] the test system is Mus musculus. Description: Effective dose required to prevent convulsions in mice after iv administration of 70 mg/kg of metrazole compound in antipentylene tetrazole test. In kind it is functional. In outline:
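Male CF-1 mice, 50–54 days old, tested by a modified Everett–Richards method. Metrazole 70 mg/kg is given iv, and convulsions are scored.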

For experiment [2], the species on record is Mus musculus. The experiment can be described thus: Effective dose required for […] in mice in rotarod test. The format is functional. (Falling from the rotarod earlier than controls is read as motor impairment.)
Experiment [3] addresses GABA-A receptor; anion channel. The experiment can be described thus: Displacement of [3H]diazepam binding in rat brain membranes. The format is cell membranes.

SMILES strings stand for the structures.

Results on 5 compounds are retold here after ChEMBL document CHEMBL1122391, “2-benzazepines. 6. Synthesis and pharmacological properties of the metabolites of 9-chloro-7-(2-chlorophenyl)-5H-pyrimido[5,4-d] [2]benzazepine” (J Med Chem, 1983).

With `CN1C(=O)CN=C(c2ccccc2)c2cc(Cl)ccc21` [DIAZEPAM], the ED50 (as a rule, the dose that gives a 50% effect, or the effect in half of the subjects) came out at 1.4 mg/kg in the experiment with Mus musculus [1] and 2.6 mg/kg in the experiment listed under Mus musculus [2].

Regarding `Clc1ccc2c(c1)C(c1ccccc1Cl)=NCc1cncnc1-2`, the 50% effective dose (ED50) in the experiment on Mus musculus [1] amounted to 0.59 mg/kg; in the experiment listed under Mus musculus [2], 1.4 mg/kg. In experiment [3], the 50% inhibitory concentration (IC50) (in general, the point on the concentration scale where inhibition reaches its midpoint) turned out to be 1.7 nM.

Regarding `OC1N=C(c2ccccc2Cl)c2cc(Cl)ccc2-c2ncncc21` (centres undefined), the 50% effective dose (ED50) in the experiment with Mus musculus [1] is 0.74 mg/kg; in the experiment listed under Mus musculus [2] it was 4.8 mg/kg. Moreover, the concentration for half-maximal inhibition (IC50) in experiment [3] came out at 6.4 nM.

Consider `Oc1ccc(C2=NCc3cncnc3-c3ccc(Cl)cc32)c(Cl)c1`, for which the 50% effective dose (ED50) is greater than 100 mg/kg with Mus musculus [1] and greater than 1000 mg/kg in the experiment listed under Mus musculus [2]. Besides, in experiment [3], the half-inhibitory concentration (IC50) came to 100 nM.

As to `[O-][n+]1cnc2c(c1)CN=C(c1ccccc1Cl)c1cc(Cl)ccc1-2`, the median effective dose (ED50) with Mus musculus [1] amounted to 0.65 mg/kg; in the experiment listed under Mus musculus [2], 4.9 mg/kg. The half-inhibitory concentration (IC50) in experiment [3] was found to be 1.25 nM.
